Laboratory results: ChEMBL document CHEMBL4433215, “SAR Studies and Biological Characterization of a Chromen-4-one Derivative as an Anti-Trypanosoma brucei Agent” (ACS Med Chem Lett, 2019)

What was measured:
[1] = tested on: Trypanosoma brucei; assay: Antitrypanosomal activity against Trypanosoma brucei bloodstream form assessed as parasite growth inhibition at 10 uM after 72 hrs by resazurin dye-based assay relative to control; type: functional; details: read-out: GI
In short: (§1)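 T. brucei bloodstream forms were screened first. Compounds giving over 70% parasite growth inhibition then went to a full dose–response curve to derive EC50. Pentamidine was the reference.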

[2] = tested on: Trypanosoma brucei; assay: Antitrypanosomal activity against Trypanosoma brucei bloodstream form after 72 hrs by resazurin dye-based assay relative to control; type: functional, organism-based; in short: as §1
[3] = Cytotoxicity against human THP1 cells by MTT assay; type: cell-based, THP-1
[4] = Selectivity index, ratio of CC50 for cytotoxicity against human THP1 cells to EC50 for antitrypanosomal activity against Trypanosoma brucei bloodstream form; type: toxicity, cell-based; details: read-out: Ratio CC50/EC50
[5] = target: Voltage-gated inwardly rectifying potassium channel KCNH2 (Homo sapiens, UniProt Q12809); assay: Inhibition of human ERG at 10 uM after 2 hrs by fluorescence polarization assay
Voltage-gated inwardly rectifying potassium channel KCNH2, sequence (Q12809 whole entry): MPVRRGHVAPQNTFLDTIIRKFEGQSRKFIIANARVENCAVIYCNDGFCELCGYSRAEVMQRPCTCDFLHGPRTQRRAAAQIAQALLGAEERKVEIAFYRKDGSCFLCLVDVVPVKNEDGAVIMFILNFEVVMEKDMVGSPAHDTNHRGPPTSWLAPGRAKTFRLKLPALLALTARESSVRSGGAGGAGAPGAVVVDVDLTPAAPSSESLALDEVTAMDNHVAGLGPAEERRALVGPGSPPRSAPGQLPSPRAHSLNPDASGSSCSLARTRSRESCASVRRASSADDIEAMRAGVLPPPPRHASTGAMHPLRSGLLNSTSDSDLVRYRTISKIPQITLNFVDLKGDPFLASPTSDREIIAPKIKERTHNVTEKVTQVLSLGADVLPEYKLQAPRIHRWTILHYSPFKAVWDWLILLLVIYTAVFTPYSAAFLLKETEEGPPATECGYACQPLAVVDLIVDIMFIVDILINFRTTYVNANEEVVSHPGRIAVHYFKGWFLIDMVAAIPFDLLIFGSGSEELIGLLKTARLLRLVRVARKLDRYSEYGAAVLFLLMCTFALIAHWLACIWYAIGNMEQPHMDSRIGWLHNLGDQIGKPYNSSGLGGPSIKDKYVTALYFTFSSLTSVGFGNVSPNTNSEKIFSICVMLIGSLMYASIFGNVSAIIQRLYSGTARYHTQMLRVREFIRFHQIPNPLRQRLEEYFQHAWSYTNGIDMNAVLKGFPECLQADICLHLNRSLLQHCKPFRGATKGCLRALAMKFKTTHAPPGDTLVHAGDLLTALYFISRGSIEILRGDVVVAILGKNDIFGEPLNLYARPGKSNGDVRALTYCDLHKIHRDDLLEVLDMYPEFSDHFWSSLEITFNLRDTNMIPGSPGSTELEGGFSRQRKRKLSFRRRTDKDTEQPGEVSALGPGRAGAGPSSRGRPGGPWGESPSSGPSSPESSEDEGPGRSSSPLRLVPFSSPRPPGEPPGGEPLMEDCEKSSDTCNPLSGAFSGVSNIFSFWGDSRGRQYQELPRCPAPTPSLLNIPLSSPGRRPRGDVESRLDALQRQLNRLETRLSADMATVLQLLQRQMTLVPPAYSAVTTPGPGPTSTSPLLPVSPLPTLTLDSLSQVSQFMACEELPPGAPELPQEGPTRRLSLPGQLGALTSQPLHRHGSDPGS
In short: (§2)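 Single-concentration screen at 10 μM within an early in vitro ADME-tox panel, covering cytotoxicity in A549 cells and hERG inhibition.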

[6] = tested on: 786-0; assay: Mitochondrial toxicity in human 786-O cells at 10 uM after 6 hrs by MitoTracker Red chloromethyl-X-rosamine based assay; type: cell-based; details: 786-0, 6 h
[7] = Cytotoxicity against human A549 cells assessed as cell growth at 10 uM after 48 hrs by cell-titer-Glo assay relative to control; type: cell-based; details: read-out: Activity; in short: as §2

Compound	inhibition of growth at 10 µM [1]	EC50 [2]	CC50 [3]	selectivity ratio [4]	inhibition (INH) [5]	Activity [6]	viability at 48 h, 10 µM [7]	IC50 [2]
O=c1c(O)c(-c2ccc3c(c2)OCO3)oc2cc(Cl)ccc12	83%	3.8 µM	< 12.5 µM	3	Not Active	Non-Toxic	< 0%	
CCCCC(=O)Oc1c(-c2ccc3c(c2)OCO3)oc2cc(OC)ccc2c1=O	100%	0.6 µM	< 12.5 µM	22	Not Active	Non-Toxic		
O=c1c(O)c(-c2ccc3c(c2)OCO3)oc2cc(F)ccc12	98%	2.4 µM	< 12.5 µM	8	Not Active	Non-Toxic		
CCCOc1c(-c2ccc3c(c2)OCO3)oc2cc(OC)ccc2c1=O	20%	> 10 µM	12.5 to 25 µM		Not Active	Non-Toxic		
COc1ccc2oc(-c3ccc4c(c3)OCO4)c(O)c(=O)c2c1	19%		< 12.5 µM		Not Active	Non-Toxic		
COc1ccc2c(=O)c(O)c(-c3ccc4c(c3)OC(F)(F)O4)oc2c1	47%	> 10 µM	> 100 µM		Not Active	Non-Toxic		
O=c1c(O)c(-c2ccc3c(c2)OCO3)oc2ccc(Cl)cc12	13%		< 12.5 µM		Not Active	Non-Toxic		
COc1ccc2c(=O)c(O)c(-c3ccc4c(c3)OCCO4)oc2c1	71%	> 10 µM	50 to 100 µM		Not Active	Non-Toxic		
Cc1ccc2oc(-c3ccc4c(c3)OCO4)c(O)c(=O)c2c1	99%	4.1 µM	< 12.5 µM	3	Not Active	Non-Toxic		
COc1ccc2c(=O)c(OC(=O)C3CCCCC3)c(-c3ccc4c(c3)OCO4)oc2c1	98%	0.5 µM	12.5 to 25 µM	25	Not Active	Non-Toxic		
N=C(N)c1ccc(OCCCCCOc2ccc(C(=N)N)cc2)cc1 [PENTAMIDINE]								0.00155 µM
